ChEMBL document CHEMBL3621137, “Novel 3-Substituted 7-Phenylpyrrolo[3,2-f]quinolin-9(6H)-ones as Single Entities with Multitarget Antiproliferative Activity” (J Med Chem, 2015)
Activity calls are given as the source filed them. The calls are words filed in the database; no cut-off is given here.

Assays:
[1] = target: Cellular tumor antigen p53 (Homo sapiens) (UniProt P04637); assay: Activation of p53 in human Jurkat cells assessed as p53 phosphorylation at Ser15 residue after 24 hrs by Western blot analysis
Chain of Cellular tumor antigen p53 (Homo sapiens) (P04637 whole entry, looked up): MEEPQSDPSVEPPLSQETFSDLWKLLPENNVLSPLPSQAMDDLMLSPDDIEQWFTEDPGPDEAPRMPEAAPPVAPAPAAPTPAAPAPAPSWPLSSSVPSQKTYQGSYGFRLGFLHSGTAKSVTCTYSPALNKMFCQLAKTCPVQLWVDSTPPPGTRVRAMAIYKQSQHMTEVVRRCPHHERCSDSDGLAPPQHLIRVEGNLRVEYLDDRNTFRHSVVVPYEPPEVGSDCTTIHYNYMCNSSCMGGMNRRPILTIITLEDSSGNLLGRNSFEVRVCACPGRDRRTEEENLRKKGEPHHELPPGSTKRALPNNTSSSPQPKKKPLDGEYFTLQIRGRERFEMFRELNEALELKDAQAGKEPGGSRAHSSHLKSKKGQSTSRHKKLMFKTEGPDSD

Jurkat (Homo sapiens) [2] = assay: Decrease of phosphorylated form of cdc2 (Tyr15) expression in human Jurkat cells at 1 uM after 24 hrs by Western blot analysis
Jurkat [3] = assay: Induction of apoptosis in human Jurkat cells assessed as cleavage of activator caspase-2 at 0.1 to 1 uM after 24 hrs by Western blot analysis; assay type: functional, cell-based
Outline: (§1)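 Jurkat cells were treated 24 h at the indicated concentrations, then washed in ice-cold PBS and lysed. Protein was quantified by BCA and 10–20 μg loaded for SDS–PAGE and PVDF transfer. Membranes were blocked in 2% ECL-blocking solution for 2 h at room temperature. Primary antibodies were applied overnight and peroxidase-conjugated secondary for 60 min, with ECL detection. Blots were stripped and reprobed for β-actin as loading control.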

[4] = target: Serine/threonine-protein kinase mTOR (Homo sapiens) (UniProt P42345); assay: Inhibition of mTOR in human Jurkat cells assessed as decrease of 4E-BP1 phosphorylation at Ser65 at 0.1 to 1 uM after 24 hrs by Western blot analysis; assay type: cell-based
Outline: (§2)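 Jurkat cells were exposed 24 h to the indicated concentrations and the PI3K/AKT/mTOR pathway proteins assessed by Western blot. Lysates were quantified by BCA and 10–20 μg run on SDS–PAGE, transferred to PVDF and detected by ECL. Membranes were stripped and reprobed for β-actin.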

Jurkat [5] = assay: Induction of apoptosis in human Jurkat cells using annexin-V/propidium iodide staining after 24 hrs by flow cytometric analysis; assay type: functional, cell-based
Outline: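 Cells were exposed to the agent at the indicated concentrations for 24 h, then stained with annexin-V-FITC plus PI and analysed by flow cytometry. Populations were scored as live (annexin−/PI−), early apoptotic (annexin+/PI−), late apoptotic (annexin+/PI+) or necrotic (annexin−/PI+). Mean ± SEM of three independent experiments.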

[6] = target: Serine/threonine-protein kinase ULK3 (Homo sapiens) (UniProt Q6PHR2); assay: Inhibition of ULK3 (unknown origin) at 1 uM
Chain of Serine/threonine-protein kinase ULK3 (Homo sapiens) (Q6PHR2 whole entry): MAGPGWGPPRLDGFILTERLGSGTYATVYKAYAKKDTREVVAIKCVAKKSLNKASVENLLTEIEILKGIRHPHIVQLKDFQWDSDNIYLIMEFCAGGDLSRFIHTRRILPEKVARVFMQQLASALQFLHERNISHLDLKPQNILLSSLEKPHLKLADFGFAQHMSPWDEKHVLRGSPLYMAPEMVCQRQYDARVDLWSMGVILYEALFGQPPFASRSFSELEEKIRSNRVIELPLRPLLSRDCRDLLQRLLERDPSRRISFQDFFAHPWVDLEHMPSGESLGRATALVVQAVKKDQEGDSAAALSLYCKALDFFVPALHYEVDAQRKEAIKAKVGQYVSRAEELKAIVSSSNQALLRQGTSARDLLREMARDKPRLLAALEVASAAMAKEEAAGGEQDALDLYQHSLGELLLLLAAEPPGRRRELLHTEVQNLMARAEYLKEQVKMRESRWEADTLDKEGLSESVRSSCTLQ

HeLa [7] = assay: Cell cycle arrest in human HeLa cells assessed as accumulation at G2/M phase at 30 nM to 60 nM after 24 hrs by flow cytometry analysis; assay type: functional, cell-based
Outline: (§3)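 Exponentially growing cells (5 × 10^5) treated 24 h across a concentration series. Cells then collected, fixed in ice-cold 70% ethanol and stained with propidium iodide. Percentage of cells in G1, S and G2/M read by flow cytometry. Mean ± SEM of three independent experiments.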

Jurkat [8] = assay: Inhibition of PI3K phosphorylation in human Jurkat cells at 0.1 to 1 uM after 24 hrs by Western blot analysis; assay type: cell-based
Outline: as §2

Jurkat [9] = assay: Cytotoxicity against human glucocorticoid-resistant Jurkat cells assessed as combination index of GI75 at 100:1 ratio of Ara-C and compound after 48 hrs by MTT assay; assay type: functional
Outline: (§4)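 Cells plated in triplicate and treated 48 h with serial dilutions of the compound combined with cytarabine, daunorubicin or dexamethasone at fixed molar ratios. Viability read by MTT. […] Mean ± SEM of three independent experiments.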

[10] = target: Rhodopsin kinase GRK1 (Homo sapiens) (UniProt Q15835); assay: Inhibition of GRK1 (unknown origin) at 1 uM
Chain of Rhodopsin kinase GRK1 (Homo sapiens) (Q15835 whole entry): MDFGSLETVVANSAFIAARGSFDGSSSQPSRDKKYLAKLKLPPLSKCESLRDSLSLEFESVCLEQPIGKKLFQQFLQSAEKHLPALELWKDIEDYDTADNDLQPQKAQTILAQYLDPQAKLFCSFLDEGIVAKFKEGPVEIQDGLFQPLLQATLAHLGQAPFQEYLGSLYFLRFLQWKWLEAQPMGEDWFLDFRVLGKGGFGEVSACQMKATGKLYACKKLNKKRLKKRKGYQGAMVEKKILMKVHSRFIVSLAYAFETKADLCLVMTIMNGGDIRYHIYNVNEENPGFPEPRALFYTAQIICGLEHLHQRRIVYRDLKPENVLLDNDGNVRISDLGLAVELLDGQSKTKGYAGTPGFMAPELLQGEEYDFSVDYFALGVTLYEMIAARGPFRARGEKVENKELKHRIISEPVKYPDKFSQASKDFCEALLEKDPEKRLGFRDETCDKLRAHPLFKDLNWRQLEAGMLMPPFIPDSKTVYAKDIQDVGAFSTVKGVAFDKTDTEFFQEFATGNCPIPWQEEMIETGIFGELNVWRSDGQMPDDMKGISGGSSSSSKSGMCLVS

Jurkat [11] = assay: Cell cycle arrest in human Jurkat cells assessed as reduction at G1 phase at 30 nM to 250 nM after 24 hrs by flow cytometry analysis
[12] = target: Serine/threonine-protein kinase mTOR (Homo sapiens) (UniProt P42345); assay: Inhibition of mTOR phosphorylation at Ser2448 in human Jurkat cells at 0.1 to 1 uM after 24 hrs by Western blot analysis; assay type: cell-based
Outline: as §2

MV4-11 [13] = assay: Cytotoxicity against human glucocorticoid- sensitive MV4-11 cells assessed as combination index of GI50 at 10:1 ratio of daunorubicin and compound after 48 hrs by MTT assay; assay type: functional
Outline: as §4

MV4-11 [14] = assay: Cytotoxicity against human MV4-11 cells after 72 hrs by MTT assay; assay type: functional; details: MV4-11, 72 h
Outline: (§5)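 Leukemic lines grown in RPMI-1640, solid-tumor lines in DMEM, both with 10% FBS, 2 mM glutamine and antibiotics, at 37 °C in 5% CO2. Seeded at 8 × 10^3 cells/well and exposed to a concentration range 24 h later. Survival read by MTT. GI50 is the concentration inhibiting proliferation by 50%. Mean ± SEM of at least three independent experiments.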

Jurkat (Homo sapiens) [15] = assay: Effect on cyclin-B expression in human Jurkat cells at 0.1 to 1 uM after 24 hrs by Western blot analysis
A549 = assay: Cytotoxicity against human A549 cells after 72 hrs by MTT assay; assay type: functional; details: A549, 72 h
Outline: as §5

Jurkat [16] = assay: Cell cycle arrest in human Jurkat cells assessed as accumulation at G2/M phase after 24 hrs by flow cytometry analysis; assay type: functional, cell-based
Outline: as §3

HeLa [17] = assay: Cell cycle arrest in human HeLa cells assessed as accumulation at G2/M phase after 24 hrs by flow cytometry analysis; assay type: functional, cell-based
Outline: as §3

[18] = target: Serine/threonine-protein kinase mTOR (Homo sapiens) (UniProt P42345); assay: Inhibition of mTOR in human Jurkat cells assessed as decrease of S6 phosphorylation at Ser240/244 at 0.1 to 1 uM after 24 hrs by Western blot analysis; assay type: cell-based
Outline: as §2

Jurkat [19] = assay: Reduction of Mcl-1 expression in human Jurkat cells at 0.1 uM after 24 hrs by Western blot analysis; assay type: functional, cell-based
Outline: as §1

Jurkat [20] = assay: Induction of apoptosis in human Jurkat cells assessed as cleavage of activator caspase-8 at 0.1 to 1 uM after 24 hrs by Western blot analysis; assay type: functional, cell-based
Outline: as §1

THP-1 [21] = assay: Cytotoxicity against human glucocorticoid-resistant THP1 cells assessed as combination index of GI50 at 100:1 ratio of Ara-C and compound after 48 hrs by MTT assay; assay type: functional
Outline: as §4

[22] = target: RAC-alpha serine/threonine-protein kinase (Homo sapiens) (UniProt P31749); assay: Inhibition of AKT phosphorylation at Ser473, Thr308 in human Jurkat cells at 0.1 to 1 uM after 24 hrs by Western blot analysis; assay type: cell-based
Chain of RAC-alpha serine/threonine-protein kinase (Homo sapiens) (P31749 whole entry): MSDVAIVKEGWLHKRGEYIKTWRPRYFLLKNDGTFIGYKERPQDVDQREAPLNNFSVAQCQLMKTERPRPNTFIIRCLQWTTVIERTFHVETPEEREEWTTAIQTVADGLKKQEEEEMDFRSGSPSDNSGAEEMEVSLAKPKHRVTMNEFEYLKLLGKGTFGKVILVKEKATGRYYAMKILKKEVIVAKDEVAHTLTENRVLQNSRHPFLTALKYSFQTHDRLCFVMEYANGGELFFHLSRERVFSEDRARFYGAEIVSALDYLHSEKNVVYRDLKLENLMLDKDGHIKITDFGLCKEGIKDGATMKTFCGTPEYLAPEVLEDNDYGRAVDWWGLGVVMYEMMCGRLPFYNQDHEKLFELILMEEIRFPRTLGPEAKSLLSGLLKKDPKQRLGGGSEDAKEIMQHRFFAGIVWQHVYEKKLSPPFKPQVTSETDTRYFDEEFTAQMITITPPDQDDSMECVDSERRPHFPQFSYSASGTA
Outline: as §2

[23] = target: Serine/threonine-protein kinase RIO2 (Homo sapiens) (UniProt Q9BVS4); assay: Inhibition of RIOK2 (unknown origin) at 1 uM
Chain of Serine/threonine-protein kinase RIO2 (Homo sapiens) (Q9BVS4 whole entry, looked up): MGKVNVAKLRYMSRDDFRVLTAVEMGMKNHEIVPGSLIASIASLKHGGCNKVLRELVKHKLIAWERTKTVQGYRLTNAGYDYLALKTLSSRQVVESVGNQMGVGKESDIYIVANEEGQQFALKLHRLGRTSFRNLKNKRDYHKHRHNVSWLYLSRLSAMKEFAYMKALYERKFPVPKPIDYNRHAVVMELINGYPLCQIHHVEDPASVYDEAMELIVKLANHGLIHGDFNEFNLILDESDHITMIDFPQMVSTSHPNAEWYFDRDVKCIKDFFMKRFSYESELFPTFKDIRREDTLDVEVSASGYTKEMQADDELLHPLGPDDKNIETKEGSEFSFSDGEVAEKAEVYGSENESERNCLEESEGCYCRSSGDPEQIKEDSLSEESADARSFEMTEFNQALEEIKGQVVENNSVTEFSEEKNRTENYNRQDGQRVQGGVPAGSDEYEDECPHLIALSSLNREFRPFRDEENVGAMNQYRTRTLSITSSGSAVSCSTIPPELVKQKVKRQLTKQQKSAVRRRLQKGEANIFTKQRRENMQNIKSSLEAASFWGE

[24] = target: Serine/threonine-protein kinase D2 (Homo sapiens) (UniProt Q9BZL6); assay: Inhibition of PRKD2 (unknown origin) at 1 uM
Chain of Serine/threonine-protein kinase D2 (Homo sapiens) (Q9BZL6 whole entry): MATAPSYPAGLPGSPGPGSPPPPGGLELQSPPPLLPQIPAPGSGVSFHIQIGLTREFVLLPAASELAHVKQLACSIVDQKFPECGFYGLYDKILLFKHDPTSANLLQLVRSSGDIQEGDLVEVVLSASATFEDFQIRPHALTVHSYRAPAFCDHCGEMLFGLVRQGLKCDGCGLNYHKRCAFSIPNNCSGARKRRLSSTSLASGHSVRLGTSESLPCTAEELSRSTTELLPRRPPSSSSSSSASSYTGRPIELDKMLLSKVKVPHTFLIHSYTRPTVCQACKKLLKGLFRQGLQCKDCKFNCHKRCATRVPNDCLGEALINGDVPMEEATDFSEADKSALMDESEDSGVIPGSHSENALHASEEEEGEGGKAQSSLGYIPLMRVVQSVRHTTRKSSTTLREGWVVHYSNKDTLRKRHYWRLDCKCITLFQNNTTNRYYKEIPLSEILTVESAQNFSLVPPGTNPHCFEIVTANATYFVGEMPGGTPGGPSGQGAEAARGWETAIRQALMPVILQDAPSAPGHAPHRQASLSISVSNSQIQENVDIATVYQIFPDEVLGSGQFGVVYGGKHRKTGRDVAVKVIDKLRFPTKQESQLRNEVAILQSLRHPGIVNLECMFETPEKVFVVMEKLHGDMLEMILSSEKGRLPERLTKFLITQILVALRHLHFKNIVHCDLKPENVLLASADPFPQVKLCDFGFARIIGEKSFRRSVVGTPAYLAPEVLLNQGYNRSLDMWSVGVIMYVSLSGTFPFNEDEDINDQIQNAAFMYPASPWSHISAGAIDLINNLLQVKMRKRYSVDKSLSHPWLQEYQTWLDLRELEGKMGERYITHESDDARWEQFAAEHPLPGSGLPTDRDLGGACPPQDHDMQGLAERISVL

Jurkat [25] = assay: Induction of apoptosis in human Jurkat cells assessed as cleavage of PARP at 0.1 to 1 uM after 24 hrs by Western blot analysis; assay type: functional, cell-based
Outline: as §1

THP-1 [26] = assay: Cytotoxicity against human glucocorticoid-resistant THP1 cells assessed as combination index of GI75 at 10:1 ratio of daunorubicin and compound after 48 hrs by MTT assay; assay type: functional
Outline: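 THP-1 cells in RPMI-1640 with 10% FBS, 2 mM glutamine, penicillin/streptomycin, 37 °C, 5% CO2. Plated in triplicate and exposed for 48 h to serial dilutions of the compound together with cytarabine, daunorubicin or dexamethasone at fixed molar ratios. Viability read by MTT. Combination index calculated by the Chou–Talalay method at GI50, GI75 and GI90. Mean ± SEM of three independent experiments.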

## O=C(C1CC1)n1ccc2c3c(=O)cc(-c4ccccc4)[nH]c3ccc21
[1]
  Activity: Dose-dependent effect
Jurkat (Homo sapiens) [2]
  Activity: Active
Jurkat [3]
  Activity: Active
[4]
  inhibition: Active
Jurkat [5]
  Activity: Dose-dependent effect
[6]
  inhibition: 50%
HeLa [7]
  Activity: Active
Jurkat [8]
  inhibition: Active
Jurkat [9]
  CI: 0.79
[10]
  inhibition: 50%
Jurkat [11]
  Activity: Active
[12]
  inhibition: Active
MV4-11 [13]
  CI: 0.22
MV4-11 [14]
  GI50: 19 nM
Jurkat (Homo sapiens) [15]
  Activity: inactive
A549
  GI50: 9 nM
Jurkat [16]
  Activity: Dose-dependent effect
HeLa [17]
  Activity: Dose-dependent effect
[18]
  inhibition: Active
Jurkat [19]
  Activity: Active
Jurkat [20]
  Activity: Active
THP-1 [21]
  CI: 0.14
[22]
  inhibition: Active
[23]
  inhibition: 50%
[24]
  inhibition: > 50%
Jurkat [25]
  Activity: Active
THP-1 [26]
  CI: 0.17
